Data as given in ChEMBL document CHEMBL2412970, “Synthesis and anticancer activity of 2,4-disubstituted furo[3,2-b]indole derivatives” (Eur J Med Chem, 2013).
Active and inactive are the calls of the source. The calls are words filed in the database; no cut-off is given here.

Assays:
Detroit 551 = test: Cytotoxicity against human Detroit 551 cells after 48 hrs by MTT assay; assay type: cell-based; conditions: Detroit 551, 48 h
A498 [1] = test: Induction of apoptosis in human A498 cells assessed as increase in AIF level at 0.5 uM after 6 to 48 hrs by Western blotting analysis; assay type: functional, cell-based
Method in brief: (§1)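 A498 cells exposed for 6, 12, 24, 36 or 48 h, then washed in PBS and lysed. Lysates were held on ice for 30 min and spun at 12 000g for 20 min. Supernatant protein was measured by Bradford assay, run on 10% SDS-PAGE and transferred to nitrocellulose. Blots were probed for AIF, Endo G, Apaf-1, cytochrome c, caspase 9 and caspase 3, with β-actin as loading control; n = 3 independent experiments.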

A498 [2] = test: Induction of apoptosis in human A498 cells assessed as increase in cytochrome C level at 0.5 uM after 6 to 48 hrs by Western blotting analysis; assay type: functional, cell-based; method in brief: as §1
SNB-19 = test: Cytotoxicity against human SNB19 cells after 48 hrs by sulforhodamine B assay; assay type: functional; conditions: SNB-19, 48 h
NCI-H322M = test: Cytotoxicity against human NCI-H322M cells after 48 hrs by sulforhodamine B assay; assay type: functional
M14 = test: Cytotoxicity against human M14 cells after 48 hrs by sulforhodamine B assay; assay type: functional; conditions: M14, 48 h
A498 [3] = test: Induction of apoptosis in human A498 cells assessed as caspase-3 activation at 0.5 uM after 24 hrs by Western blotting analysis; assay type: functional, cell-based; method in brief: as §1
MDA-MB-231 = test: Cytotoxicity against human MDA-MB-231 cells after 48 hrs by sulforhodamine B assay; assay type: functional; conditions: MDA-MB-231, 48 h
MCF7 = test: Cytotoxicity against human MCF7 cells after 48 hrs by sulforhodamine B assay; assay type: functional; conditions: MCF7, 48 h
A498 [4] = test: Induction of apoptosis in human A498 cells assessed as late apoptotic cells at 0.5 uM after 24 hrs by AnnexinV/FITC-propidium iodide staining-based flow cytometry (reference value: 9.6%); assay type: functional
Method in brief: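 Flow cytometry with annexin V-FITC/PI double labeling of A498 cells treated for 12, 24, 36 or 48 h; untreated cells served as the 0 h control. Stained in binding buffer for 15 min at room temperature in the dark, with more binding buffer added just before analysis. Annexin V+/PI− (Q4) counted as early apoptotic and annexin V+/PI+ (Q2) as late apoptotic.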

DU-145 = test: Cytotoxicity against human DU145 cells after 48 hrs by sulforhodamine B assay; assay type: functional; conditions: DU-145, 48 h
A498 [5] = test: Cytotoxicity against human A498 cells assessed as cell rounding at 0.5 uM after 24 hrs by phase contrast microscopy; assay type: functional, cell-based
Method in brief: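 A498 cells were plated at 5 × 10⁵ per well and exposed to 0.5 µM for 24 h. Cell rounding and shrinkage were scored by microscopy against untreated control cells.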

A549 = test: Cytotoxicity against human A549/ATCC cells after 48 hrs by sulforhodamine B assay; assay type: functional; conditions: A549, 48 h
NCI/ADR-RES = test: Cytotoxicity against human NCI/ADR-RES cells after 48 hrs by sulforhodamine B assay; assay type: functional
A498 [6] = test: Cell cycle arrest in human A498 cells assessed as accumulation at sub-G1 phase at 0.5 uM by propidium iodide staining-based flow cytometry; assay type: functional; conditions: TDE = time-dependent effect
T47D = test: Cytotoxicity against human T47D cells after 48 hrs by sulforhodamine B assay; assay type: functional
A498 [7] = test: Cytotoxicity against human A498 cells assessed as reduction in cell viability at 0.25 uM after 48 hrs by MTT assay relative to control; assay type: functional
HCT-15 = test: Cytotoxicity against human HCT15 cells after 48 hrs by sulforhodamine B assay; assay type: functional; conditions: HCT-15, 48 h
A498 [8] = test: Cell cycle arrest in human A498 cells assessed as accumulation at G2/M phase at 0.5 uM after 24 hrs by propidium iodide staining-based flow cytometry (reference value: 5.39 +/- 0.01%); assay type: functional
IGROV-1 = test: Cytotoxicity against human IGROV1 cells after 48 hrs by sulforhodamine B assay; assay type: functional; conditions: IGROV-1, 48 h
A498 [9] = test: Induction of apoptosis in human A498 cells assessed as increase in Endo G level at 0.5 uM after 6 to 48 hrs by Western blotting analysis; assay type: functional, cell-based; method in brief: as §1
ACHN = test: Cytotoxicity against human ACHN cells after 48 hrs by sulforhodamine B assay; assay type: functional
SK-MEL-5 = test: Cytotoxicity against human SK-MEL-5 cells after 48 hrs by sulforhodamine B assay; assay type: functional; conditions: SK-MEL-5, 48 h
A498 [10] = test: Antitumor activity against human A498 cells xenografted in BALB/cAnN.Cg-Foxn1nu/CrlNarl nude mouse assessed as suppression of tumor growth at 60 mg/kg/day, ip qd administered 5 times a week for 28 days measured every 7 days relative to control; assay type: functional; conditions: route intraperitoneal, read-out: TGI
Method in brief: (§2)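 Male nude mice (18–20 g, 4–6 weeks) were inoculated subcutaneously with A498 cells, 2 × 10⁶ per mouse in 0.1 mL PBS. Once tumors reached 100 mm³, mice were randomized and given ip doses of 30 or 60 mg/kg, 5 times per week for 4 weeks. Body weight and tumor size were recorded every 7 days over 28 days. Volume = 1/2 ([…]).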

A498 [11] = test: Cell cycle arrest in human A498 cells assessed as accumulation at G2/M phase at 0.5 uM by propidium iodide staining-based flow cytometry; assay type: functional; conditions: TDE = time-dependent effect
NCI-H460 = test: Cytotoxicity against human NCI-H460 cells after 48 hrs by sulforhodamine B assay; assay type: functional; conditions: NCI-H460, 48 h
HCT-116 = test: Cytotoxicity against human HCT116 cells after 48 hrs by sulforhodamine B assay; assay type: functional; conditions: HCT-116, 48 h
HL-60(TB) = test: Cytotoxicity against human HL-60(TB) cells after 48 hrs by sulforhodamine B assay; assay type: functional; conditions: HL-60, 48 h
A498 [12] = test: Antitumor activity against human A498 cells xenografted in ip dosed BALB/cAnN.Cg-Foxn1nu/CrlNarl nude mouse assessed as suppression of tumor growth administered qd for 5 times a week for 28 days measured every 7 days; assay type: functional, organism-based; method in brief: as §2
[13] = read-out: pLC50 (the source's name) (converted)

With OCc1ccc(Cn2c3ccccc3c3oc(CO)cc32)o1 the IC50 (Detroit 551) was > 50 µM, the Activity (A498 [1]) was “Active” and the Activity (A498 [2]) was “Active”. The GI50 (SNB-19) was > 100 µM, the CC50 (SNB-19; [13]) was > 100 µM and the TGI (SNB-19; read-out: pTGI) was > 100 µM. For the same molecule, the GI50 (NCI-H322M) was > 100 µM, the CC50 (NCI-H322M; [13]) was > 100 µM and the TGI (NCI-H322M; read-out: pTGI) was > 100 µM. For the same molecule, the GI50 (M14) was 13.2 µM, the CC50 (M14; [13]) was > 100 µM and the TGI (M14; read-out: pTGI) was > 100 µM. For the same molecule, the Activity (A498 [3]) was “Active”, the GI50 (MDA-MB-231) was 74.1 µM and the CC50 (MDA-MB-231; [13]) was > 100 µM. For the same molecule, the TGI (MDA-MB-231; read-out: pTGI) was > 100 µM, the GI50 (MCF7) was 9.33 µM and the CC50 (MCF7; [13]) was > 100 µM. For the same molecule, the TGI (MCF7; read-out: pTGI) was > 100 µM, the Activity (A498 [4]) was 15.6% and the GI50 (DU-145) was > 100 µM. The CC50 (DU-145; [13]) was > 100 µM, the TGI (DU-145; read-out: pTGI) was > 100 µM and the Activity (A498 [5]) was “Active”. The GI50 (A549) was 64.6 µM, the CC50 (A549; [13]) was > 100 µM and the TGI (A549; read-out: pTGI) was > 100 µM. For the same molecule, the GI50 (NCI/ADR-RES) was > 100 µM, the CC50 (NCI/ADR-RES; [13]) was > 100 µM and the TGI (NCI/ADR-RES; read-out: pTGI) was > 100 µM. The Activity (A498 [6]) was “tde”, the GI50 (T47D) was 1.62 µM and the CC50 (T47D; [13]) was > 100 µM. The TGI (T47D; read-out: pTGI) was > 100 µM, the Activity (A498 [7]) was 39.5% and the GI50 (HCT-15) was 87.1 µM. The CC50 (HCT-15; [13]) was > 100 µM, the TGI (HCT-15; read-out: pTGI) was > 100 µM and the Activity (A498 [8]) was 11.37%. The GI50 (IGROV-1) was 4.68 µM, the CC50 (IGROV-1; [13]) was > 100 µM and the TGI (IGROV-1; read-out: pTGI) was > 100 µM. For the same molecule, the Activity (A498 [9]) was “Active”, the GI50 (ACHN) was 79.4 µM and the CC50 (ACHN; [13]) was > 100 µM. For the same molecule, the TGI (ACHN; read-out: pTGI) was > 100 µM, the GI50 (SK-MEL-5) was > 100 µM and the CC50 (SK-MEL-5; [13]) was > 100 µM. For the same molecule, the TGI (SK-MEL-5; read-out: pTGI) was > 100 µM, the inhibition in vivo at 60 mg/kg/day (A498 [10]) was 80% and the Activity (A498 [11]) was “tde”. For the same molecule, the GI50 (NCI-H460) was > 100 µM, the CC50 (NCI-H460; [13]) was > 100 µM and the TGI (NCI-H460; read-out: pTGI) was > 100 µM. For the same molecule, the GI50 (HCT-116) was 0.912 µM, the CC50 (HCT-116; [13]) was > 100 µM and the TGI (HCT-116; read-out: pTGI) was > 100 µM. For the same molecule, the GI50 (HL-60(TB)) was > 100 µM, the CC50 (HL-60(TB); [13]) was > 100 µM and the TGI (HL-60(TB); read-out: pTGI) was > 100 µM. For the same molecule, the Activity (A498 [12]) was “Dose-dependent effect”.
